This note sets out measurements from ChEMBL document CHEMBL1154352, “Toll-like receptor 7 selective synthetic oligoribonucleotide agonists: synthesis and structure-activity relationship studies” (J Med Chem, 2009).

Experiment [1] concerns the target T1, Toll-like receptor 7 (Homo sapiens) (UniProt Q9NYK1).
T1 sequence (whole entry): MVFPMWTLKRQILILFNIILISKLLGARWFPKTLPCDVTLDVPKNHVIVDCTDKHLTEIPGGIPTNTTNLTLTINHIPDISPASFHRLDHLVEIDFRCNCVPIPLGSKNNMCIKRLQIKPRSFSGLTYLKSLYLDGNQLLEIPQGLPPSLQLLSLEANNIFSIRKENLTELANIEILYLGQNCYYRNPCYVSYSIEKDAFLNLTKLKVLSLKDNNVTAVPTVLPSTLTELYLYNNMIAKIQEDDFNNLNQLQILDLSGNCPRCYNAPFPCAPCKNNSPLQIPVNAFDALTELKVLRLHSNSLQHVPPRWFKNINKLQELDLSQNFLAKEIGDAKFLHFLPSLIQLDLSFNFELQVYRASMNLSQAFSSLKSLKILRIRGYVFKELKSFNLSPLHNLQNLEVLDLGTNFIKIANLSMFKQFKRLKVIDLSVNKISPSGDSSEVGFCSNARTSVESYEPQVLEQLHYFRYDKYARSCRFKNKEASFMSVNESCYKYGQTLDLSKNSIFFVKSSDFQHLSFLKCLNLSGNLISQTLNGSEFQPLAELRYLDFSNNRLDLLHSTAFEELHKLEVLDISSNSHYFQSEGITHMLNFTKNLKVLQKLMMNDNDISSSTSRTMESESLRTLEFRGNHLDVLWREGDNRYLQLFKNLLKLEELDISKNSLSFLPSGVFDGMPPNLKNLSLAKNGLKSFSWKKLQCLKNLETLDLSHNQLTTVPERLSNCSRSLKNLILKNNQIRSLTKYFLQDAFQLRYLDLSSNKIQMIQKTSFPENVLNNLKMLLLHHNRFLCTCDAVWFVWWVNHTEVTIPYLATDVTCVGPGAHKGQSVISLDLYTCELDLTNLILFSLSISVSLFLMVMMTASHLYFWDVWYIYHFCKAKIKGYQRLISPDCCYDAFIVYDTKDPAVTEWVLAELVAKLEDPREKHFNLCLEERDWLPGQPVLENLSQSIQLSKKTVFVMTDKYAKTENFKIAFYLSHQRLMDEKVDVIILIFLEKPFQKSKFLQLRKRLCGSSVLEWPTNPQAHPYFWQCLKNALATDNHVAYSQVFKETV
Description: Activation of human TLR7 expressed in HEK293XL assessed as fold induction of NF-kappaB activity at 50 ug/ml after 18 hrs by reporter gene assay relative to control. A digest of the protocol:
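HEK293 cells stably expressing human TLR7 or TLR8, transiently transfected with SEAP reporter plasmid; medium replaced, SIMRA compounds added, 18 h incubation. Supernatant SEAP measured by QuantiBlue; expressed as fold increase in NF-κB activity over PBS control. Tabulated data at 50 μg/mL, representative of three independent experiments.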

Experiment [2] deals with Splenocyte. As to the kind of experiment: Immunomodulatory activity in C57BL/6 mouse splenocytes bearing TLR7 receptor assessed as IL6 release at 100 ug/ml after 24 hrs by ELISA. The class given is functional, cell-based. The gist of the method: (§1)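 C57BL/6 splenocytes in RPMI 1640 with 10% FBS, penicillin/streptomycin, 2 mM L-glutamine, plated at 5 × 10^6 cells/mL; compounds in PBS added, 37 °C for 24 h. Supernatant IL-12 and IL-6 by ELISA; representative of three independent experiments.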
(In general: ELISA stands for enzyme-linked immunosorbent assay.)

Experiment [3] has as its system Splenocyte. Description: Immunomodulatory activity in C57BL/6 mouse splenocytes bearing TLR7 receptor assessed as IL12 release at 100 ug/ml after 24 hrs by ELISA. The experiment is classed as functional, cell-based. The gist of the method:
as §1

The test system of experiment [4] is PBMC. Description: Immunomodulatory activity in human PBMC assessed as induction of IL12 at 100 ug/ml after 24 hrs. The class given is functional, cell-based. The gist of the method: (§2)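 Human PBMCs plated at 5 × 10^6 cells/mL; compounds dissolved in PBS added at various concentrations, 37 °C for 24 h. Supernatant cytokines/chemokines quantified with human Luminex multiplex kit.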

Experiment [5] has as its target T2, Toll-like receptor 9 (Mus musculus) (UniProt Q9EQU3).
T2 sequence (whole entry): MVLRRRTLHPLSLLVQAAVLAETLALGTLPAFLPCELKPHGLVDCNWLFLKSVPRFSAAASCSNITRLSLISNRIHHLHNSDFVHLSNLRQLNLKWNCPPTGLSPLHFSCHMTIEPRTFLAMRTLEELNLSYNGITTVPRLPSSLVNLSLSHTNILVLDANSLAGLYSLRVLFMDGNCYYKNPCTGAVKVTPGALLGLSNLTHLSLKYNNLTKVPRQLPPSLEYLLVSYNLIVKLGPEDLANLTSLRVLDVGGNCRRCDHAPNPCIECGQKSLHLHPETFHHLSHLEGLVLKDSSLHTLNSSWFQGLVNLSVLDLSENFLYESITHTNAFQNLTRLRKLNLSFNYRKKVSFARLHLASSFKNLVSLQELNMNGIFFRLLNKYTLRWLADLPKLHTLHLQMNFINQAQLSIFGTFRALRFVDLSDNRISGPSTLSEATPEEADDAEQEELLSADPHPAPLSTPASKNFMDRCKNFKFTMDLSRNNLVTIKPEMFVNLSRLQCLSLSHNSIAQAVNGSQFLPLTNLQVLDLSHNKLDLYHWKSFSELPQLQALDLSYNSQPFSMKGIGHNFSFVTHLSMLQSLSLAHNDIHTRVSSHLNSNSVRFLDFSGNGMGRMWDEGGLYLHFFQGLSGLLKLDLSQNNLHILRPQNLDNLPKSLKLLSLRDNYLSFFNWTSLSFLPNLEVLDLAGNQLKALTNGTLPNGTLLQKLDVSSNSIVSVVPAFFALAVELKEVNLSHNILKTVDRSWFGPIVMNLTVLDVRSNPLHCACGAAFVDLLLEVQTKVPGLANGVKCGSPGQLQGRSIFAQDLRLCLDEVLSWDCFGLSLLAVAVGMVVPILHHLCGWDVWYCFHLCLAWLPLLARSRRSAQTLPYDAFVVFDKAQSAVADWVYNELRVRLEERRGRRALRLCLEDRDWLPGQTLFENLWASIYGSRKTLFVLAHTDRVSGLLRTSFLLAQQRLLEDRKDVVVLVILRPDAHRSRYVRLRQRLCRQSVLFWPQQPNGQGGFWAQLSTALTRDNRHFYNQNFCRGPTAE
Description: Activation of mouse TLR9 expressed in HEK293 assessed as induction of NF-kappaB activity reporter gene assay. The class given is cell-based. (In a reporter assay the amount or activity of a reporter protein is the signal.)

Experiment [6] concerns PBMC. Description: Immunomodulatory activity in human PBMC assessed as induction of TNFalpha at 100 ug/ml after 24 hrs. The experiment is classed as functional, cell-based. A digest of the protocol: as §2

Activity calls are given as the source filed them. The calls are words filed in the database; no cut-off is given here.

Consider `Nc1ccn([C@@H]2O[C@H](COP(=O)(S)O[C@H]3[C@@H](O)[C@H](n4ccc5c(=O)[nH]c(N)nc54)O[C@@H]3COP(=O)(S)O[C@H]3[C@@H](O)[C@H](n4cnc5c(N)ncnc54)O[C@@H]3COP(=O)(S)O[C@H]3[C@@H](O)[C@H](n4cnc5c(N)ncnc54)O[C@@H]3COP(=O)(S)O[C@H]3[C@@H](O)[C@H](n4ccc5c(=O)[nH]c(N)nc54)O[C@@H]3COP(=O)(S)O[C@H]3[C@@H](O)[C@H](n4ccc(=O)[nH]c4=O)O[C@@H]3COP(=O)(S)O[C@H]3[C@@H](O)[C@H](n4ccc(=O)[nH]c4=O)O[C@@H]3COP(=O)(S)O[C@H]3[C@@H](O)[C@H](n4cnc5c(N)ncnc54)O[C@@H]3COP(=O)(S)O[C@H]3[C@@H](O)[C@H](n4cnc5c(N)ncnc54)O[C@@H]3CO)[C@@H](OP(=O)(S)OC[C@H]3O[C@@H](n4ccc(=O)[nH]c4=O)[C@H](O)[C@@H]3OP(=O)(S)OC[C@H]3O[C@@H](n4ccc(=O)[nH]c4=O)[C@H](O)[C@@H]3OP(=O)(S)OCC(O)COP(=O)(S)O[C@H]3[C@@H](O)[C@H](n4ccc(=O)[nH]c4=O)O[C@@H]3COP(=O)(S)O[C@H]3[C@@H](O)[C@H](n4ccc(=O)[nH]c4=O)O[C@@H]3COP(=O)(S)O[C@H]3[C@@H](O)[C@H](n4ccc(N)nc4=O)O[C@@H]3COP(=O)(S)O[C@H]3[C@@H](O)[C@H](n4ccc5c(=O)[nH]c(N)nc54)O[C@@H]3COP(=O)(S)O[C@H]3[C@@H](O)[C@H](n4cnc5c(N)ncnc54)O[C@@H]3COP(=O)(S)O[C@H]3[C@@H](O)[C@H](n4cnc5c(N)ncnc54)O[C@@H]3COP(=O)(S)O[C@H]3[C@@H](O)[C@H](n4ccc5c(=O)[nH]c(N)nc54)O[C@@H]3COP(=O)(S)O[C@H]3[C@@H](O)[C@H](n4ccc(=O)[nH]c4=O)O[C@@H]3COP(=O)(S)O[C@H]3[C@@H](O)[C@H](n4ccc(=O)[nH]c4=O)O[C@@H]3COP(=O)(S)O[C@H]3[C@@H](O)[C@H](n4cnc5c(N)ncnc54)O[C@@H]3COP(=O)(S)O[C@H]3[C@@H](O)[C@H](n4cnc5c(N)ncnc54)O[C@@H]3CO)[C@H]2O)c(=O)n1` (some centres not stated), for which the fold change (FC) in experiment [1] stood at 25. In addition, the result in the experiment on Splenocyte [2] and in the experiment on Splenocyte [3] was Active. The Activity was determined as 401 pg/mL in the experiment on PBMC [4] and 29.3 pg/mL in the experiment with PBMC [6]. In addition, the outcome in experiment [5] was inactive.

Turning to `Nc1ccn([C@@H]2O[C@H](COP(=O)(S)O[C@H]3[C@@H](O)[C@H](n4cnc5c(N)ncnc54)O[C@@H]3COP(=O)(S)O[C@H]3[C@@H](O)[C@H](n4ccc5c(=O)[nH]c(N)nc54)O[C@@H]3COP(=O)(S)O[C@H]3[C@@H](O)[C@H](n4ccc(N)nc4=O)O[C@@H]3COP(=O)(S)O[C@H]3[C@@H](O)[C@H](n4ccc5c(=O)[nH]c(N)nc54)O[C@@H]3COP(=O)(S)O[C@H]3[C@@H](O)[C@H](n4ccc(=O)[nH]c4=O)O[C@@H]3COP(=O)(S)O[C@H]3[C@@H](O)[C@H](n4ccc5c(=O)[nH]c(N)nc54)O[C@@H]3COP(=O)(S)O[C@H]3[C@@H](O)[C@H](n4cnc5c(N)ncnc54)O[C@@H]3COP(=O)(S)O[C@H]3[C@@H](O)[C@H](n4cnc5c(N)ncnc54)O[C@@H]3CO)[C@@H](OP(=O)(S)OC[C@H]3O[C@@H](n4ccc(=O)[nH]c4=O)[C@H](O)[C@@H]3OP(=O)(S)OC[C@H]3O[C@@H](n4ccc(=O)[nH]c4=O)[C@H](O)[C@@H]3OP(=O)(S)OCC(O)COP(=O)(S)O[C@H]3[C@@H](O)[C@H](n4ccc(=O)[nH]c4=O)O[C@@H]3COP(=O)(S)O[C@H]3[C@@H](O)[C@H](n4ccc(=O)[nH]c4=O)O[C@@H]3COP(=O)(S)O[C@H]3[C@@H](O)[C@H](n4ccc(N)nc4=O)O[C@@H]3COP(=O)(S)O[C@H]3[C@@H](O)[C@H](n4cnc5c(N)ncnc54)O[C@@H]3COP(=O)(S)O[C@H]3[C@@H](O)[C@H](n4ccc5c(=O)[nH]c(N)nc54)O[C@@H]3COP(=O)(S)O[C@H]3[C@@H](O)[C@H](n4ccc(N)nc4=O)O[C@@H]3COP(=O)(S)O[C@H]3[C@@H](O)[C@H](n4ccc5c(=O)[nH]c(N)nc54)O[C@@H]3COP(=O)(S)O[C@H]3[C@@H](O)[C@H](n4ccc(=O)[nH]c4=O)O[C@@H]3COP(=O)(S)O[C@H]3[C@@H](O)[C@H](n4ccc5c(=O)[nH]c(N)nc54)O[C@@H]3COP(=O)(S)O[C@H]3[C@@H](O)[C@H](n4cnc5c(N)ncnc54)O[C@@H]3COP(=O)(S)O[C@H]3[C@@H](O)[C@H](n4cnc5c(N)ncnc54)O[C@@H]3CO)[C@H]2O)c(=O)n1` (some centres not stated), in experiment [1], the fold change (FC) worked out at 20.7. Also, the result in the experiment with Splenocyte [2] and in the experiment on Splenocyte [3] was Active. The Activity is 171 pg/mL with PBMC [4] and 1.7 pg/mL in the experiment on PBMC [6]. Also, the result in experiment [5] was inactive.
